1 molecule from ChEMBL document CHEMBL5715941, “AZD1152, a selective inhibitor of Aurora B kinase, inhibits human tumor xenograft growth by inducing apoptosis” (Clin Cancer Res, 2007) can be followed below.

Active and inactive are the calls of the source. No cut-off for these calls is given here.

For experiment [1], the system named is SW-620. Briefly: Antitumor activity against human SW620 cells xenografted in Swiss nude mouse assessed as inhibition in PhH3 level at 0.5 mg/kg/day, sc measured over 48 hrs by flow cytometry analysis relative to control. Type of experiment: functional. An outline of the steps: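 Male nude mice with palpable s.c. SW620 tumors (n = 4/group) received AZD1152 (0.5-150 mg/kg/d) or vehicle by constant 48-h s.c. mini-pump infusion. Tumors were then excised, fixed and disaggregated. Flow cytometry with propidium iodide gave DNA content (2N, 4N, >4N), and rabbit anti-PhH3 with fluorescein anti-rabbit IgG gave PhH3-positive cells (%).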
A general note: In xenograft studies the graft and the host belong to different species.

Experiment [2] deals with Calu-6. The experiment is described as follows: Antitumor activity against human Calu-6 cells xenografted in immunodeficient Swiss athymic mouse assessed as maximum inhibition of tumor volume at 150 mg/kg/day, sc for 48 hrs on days 20 to 22 and measured on day 29 relative to control. As to conditions: Calu-6, 240 h, time 10 day. Type of experiment: functional. An outline of the steps: (§1)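 Male Swiss athymic nude mice, 8-12 wk; tumor cells (1×10^6-1×10^7, 50:50 Matrigel) implanted s.c. on flank. Randomized (n = 8-11) at 0.2-0.5 cm3. AZD1152 in Tris buffer pH 9, or vehicle (0.3 mol/L Tris), by 48-h s.c. osmotic mini-pump infusion (two 24-h pumps in sequence). Caliper volumes up to 3×/week; growth inhibition from change in control vs treated volume; one-tailed t test.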

Experiment [3] concerns SW-620. Briefly: Antitumor activity against human SW620 cells xenografted in nude athymic rat assessed as proportion of polyploid DNA content in tumor cells at 25 mg/kg/day, iv for 1 to 5 consecutive days by flow cytometry analysis relative to control. It counts as functional. To be noted: time 1-5 day. An outline of the steps: (§2)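 Nude rats with SW620 xenografts (0.5-1 cm3) were given vehicle or AZD1152 at 25 mg/kg/d as an i.v. bolus once daily on days 1-4. Subgroups (n = 3) were killed on days 0, 5, 9, 12, 16 and 19. Disaggregated tumors were analyzed by flow cytometry for PhH3 (% of control) and for 4N and >4N DNA (fold over control).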

Experiment [4] concerns SW-620. Briefly: Antitumor activity against human SW620 cells xenografted in nude athymic rat assessed as proportion of 4N DNA content in tumor cells at 25 mg/kg/day, iv for 1 to 5 consecutive days by flow cytometry analysis relative to control. As to conditions: time 1-5 day. Type of experiment: functional. An outline of the steps: as §2
Experiment [5] concerns A549. Briefly: Antitumor activity against human A549 cells xenografted in immunodeficient Swiss athymic mouse assessed as maximum inhibition of tumor volume at 150 mg/kg/day, sc for 48 hrs on days 13 to 15 and measured on day 26 relative to control. To be noted: A549, 336 h, time 14 day. It counts as functional. An outline of the steps: as §1
For experiment [6], the system named is SW-620. The experiment is described as follows: Antitumor activity against human SW620 cells xenografted in nude athymic rat assessed as atrophy in bone marrow at 25 mg/kg/day, iv for 4 consecutive days and measured on 5 day by H&E staining based immunohistochemistry analysis. Type of experiment: functional, organism-based. An outline of the steps:
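Nude rats bearing SW620 tumors were dosed i.v. with AZD1152 at 25 mg/kg/d or with vehicle on days 1-4. Subgroups (n = 3) were killed at set days. Tumor and bone marrow sections were H&E-stained and examined histologically.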

What is called inhibition in vivo is how much of the control response was suppressed. As for `CCN(CCCOc1ccc2c(Nc3cc(CC(=O)Nc4cccc(F)c4)[nH]n3)ncnc2c1)CCOP(=O)(O)O` [BARASERTIB], in experiment [1], the inhibition in vivo at 0.5 mg/kg/day worked out at 52%. Besides, the results for the inhibition in vivo at 150 mg/kg/day in experiment [2] and in experiment [5] were 67% and 79%, respectively. Further, the Activity in experiment [3] stood at 67%; in experiment [4], 60%. Further, in experiment [6], the result was Active.
